Test results: article PMC2744899 (Journal of the American Chemical Society, 2009)
Where “and” joins values, the source holds several entries; their conditions need not be identical. Equal values may be shown once.

How the values were obtained:
[1] = Photobleaching of DIR/K7 by Xe lamp irradiation and fluoromodule regeneration; format: physicochemical
[2] = test system: scFv K7 displayed on the yeast cell-surface; experiment: Fluorescence titration of dye into yeast surface-displayed K7; conditions: read-out: Kd Yeast-Displayed K7, 10^7 yeast cells, 1:1 binding model
[3] = Thermal bleaching by singlet oxygen from sodium molybdate and H2O2; format: physicochemical; conditions: for loss of absorbance (bleaching): free dye 1 μM
Outline: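 Singlet oxygen was generated thermally from 50 mM Na2MoO4 plus 9.8 mM H2O2 (final) at pH 9.0, with ionic strength matched to standard wash buffer. Reactions used 1 µM dye, free (in H2O or D2O, followed by absorbance) or with 1 µM K7. Spectra were taken before molybdate addition, then every 10 min for 40 min.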

[4] = Photobleaching by direct irradiation; format: physicochemical; conditions: compare Figures 3 and 10, per photons absorbed per dye molecule

loss of DIR fluorescence after irradiation ([1]; 1:1 DIR/K7 at 250 nM, λ > 455 nm, 15 min, H2O) | fluorescence restored after addition of another equivalent of DIR ([1]; after 15 min irradiation, one equivalent (250 nM) fresh DIR added) | bleaching in the presence of K7 ([3]; [Dye] = [K7] = 1 μM, pH 9, 40 min) [%] | loss of absorbance (bleaching) ([3]; no K7, 90% D2O, pH 9, 40 min) [%] | loss of absorbance (bleaching) ([3]; no K7, H2O, pH 9, after 40 min reaction) [%] | photobleaching efficiency relative to DIR and α-CN-DIR [4] [fold] | Compound | Kd [2] [nM]
55 (±7) % and 55% | 89 % of the original value | 20 | 74 | 42 |  | CN1/C(=C/C=C/c2cc[n+](CCCS(=O)(=O)[O-])c3ccccc23)C(C)(C)c2ccccc21 [DIR, dimethylindole red] | 13.9 ± 3.2
 |  |  |  |  | > 100 | CN1C(=Cc2cc[n+](C)c3ccccc23)Sc2ccccc21 [TO, thiazole orange] | 
